Laboratory results: ChEMBL document CHEMBL4732040, “Irreversible inhibition of BoNT/A protease: proximity-driven reactivity contingent upon a bifunctional approach” (RSC Med Chem, 2021)
Where a name gives a salt, the structure may show the parent alone. Active and inactive are the calls of the source. The calls are words filed in the database; no cut-off is given here.

What was measured:
[1] = system: HEK293; assay: Cytotoxicity against human HEK293 cells assessed as reduction in cell viability incubated for 24 hrs by MTT assay; format: cell-based; conditions: for Activity: human, hek293, 24 h, time 24 hrs
In short: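 HEK293 cells were exposed to compound for 24 h before viability read-out. The paper reports n = 3, with error bars as SD.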

[2] = target: Botulinum neurotoxin type A (Clostridium botulinum) (UniProt P0DPI0); assay: Time dependent inhibition of Clostridium botulinum BoNT/A light chain (1 to 425 residues) using SNAPtide flp6 as substrate by FRET assay; conditions: dose 100.0 µM, time hrs <=8
Chain of Botulinum neurotoxin type A (Clostridium botulinum) (P0DPI0 2-448 limits assumed): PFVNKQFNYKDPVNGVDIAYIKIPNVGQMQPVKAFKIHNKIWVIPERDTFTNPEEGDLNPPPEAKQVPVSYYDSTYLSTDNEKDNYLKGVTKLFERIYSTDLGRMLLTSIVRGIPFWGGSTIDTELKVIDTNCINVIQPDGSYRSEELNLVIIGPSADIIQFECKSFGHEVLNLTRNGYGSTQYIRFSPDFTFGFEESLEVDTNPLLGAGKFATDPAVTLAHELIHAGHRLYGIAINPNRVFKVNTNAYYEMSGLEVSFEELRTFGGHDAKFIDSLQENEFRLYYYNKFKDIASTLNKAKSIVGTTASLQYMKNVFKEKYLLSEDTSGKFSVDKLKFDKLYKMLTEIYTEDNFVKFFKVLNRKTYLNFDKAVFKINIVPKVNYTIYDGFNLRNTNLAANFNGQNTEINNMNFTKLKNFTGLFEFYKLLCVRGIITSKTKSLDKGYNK

[3] = target: Botulinum neurotoxin type A (Clostridium botulinum) (UniProt P0DPI0); assay: Irreversible inhibition of Clostridium botulinum BoNT/A light chain (1 to 425 residues) assessed as ratio of Kinact/Ki using SNAPtide flp6 as substrate inhibited for 1 hr by FRET assay
[4] = GSH reactivity assessed as pseudo first order rate constant at 1 mM in presence of glutathione; format: physicochemical; conditions: 1000 µM
[5] = target: Macrophage metalloelastase (Homo sapiens, UniProt P39900); assay: Inhibition of MMP-12 (unknown origin) at 25 uM using TQ3-GABA-Pro-Cha-Abu-Smc-His-Ala-Dab(6'-TAMRA)-Ala-Lys-NH2 as substrate bu fluorometric analysis
Chain of Macrophage metalloelastase (P39900 whole entry): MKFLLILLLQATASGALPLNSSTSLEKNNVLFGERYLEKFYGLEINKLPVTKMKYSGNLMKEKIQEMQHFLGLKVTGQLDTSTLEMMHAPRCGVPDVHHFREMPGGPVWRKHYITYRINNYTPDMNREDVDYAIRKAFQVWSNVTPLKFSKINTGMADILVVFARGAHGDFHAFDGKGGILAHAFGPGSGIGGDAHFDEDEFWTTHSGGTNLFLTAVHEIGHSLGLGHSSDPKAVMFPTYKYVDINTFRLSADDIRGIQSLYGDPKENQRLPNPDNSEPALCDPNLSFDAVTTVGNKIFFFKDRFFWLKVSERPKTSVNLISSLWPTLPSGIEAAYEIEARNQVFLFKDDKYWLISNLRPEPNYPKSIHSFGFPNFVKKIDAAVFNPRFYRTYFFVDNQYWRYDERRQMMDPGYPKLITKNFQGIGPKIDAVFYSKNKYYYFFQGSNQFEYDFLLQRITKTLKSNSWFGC
In short: (§1)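 Residual activity of each MMP in the panel was measured in the presence of compound at 25 μM.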

[6] = target: T1, Matrix metalloproteinase-19 (Homo sapiens, UniProt Q99542); assay: Inhibition of MMP-19 (unknown origin) at 25 uM using TQ3-GABA-Pro-Cha-Abu-Smc-His-Ala-Dab(6'-TAMRA)-Ala-Lys-NH2 as substrate bu fluorometric analysis; in short: as §1
T1 sequence (Q99542 whole entry): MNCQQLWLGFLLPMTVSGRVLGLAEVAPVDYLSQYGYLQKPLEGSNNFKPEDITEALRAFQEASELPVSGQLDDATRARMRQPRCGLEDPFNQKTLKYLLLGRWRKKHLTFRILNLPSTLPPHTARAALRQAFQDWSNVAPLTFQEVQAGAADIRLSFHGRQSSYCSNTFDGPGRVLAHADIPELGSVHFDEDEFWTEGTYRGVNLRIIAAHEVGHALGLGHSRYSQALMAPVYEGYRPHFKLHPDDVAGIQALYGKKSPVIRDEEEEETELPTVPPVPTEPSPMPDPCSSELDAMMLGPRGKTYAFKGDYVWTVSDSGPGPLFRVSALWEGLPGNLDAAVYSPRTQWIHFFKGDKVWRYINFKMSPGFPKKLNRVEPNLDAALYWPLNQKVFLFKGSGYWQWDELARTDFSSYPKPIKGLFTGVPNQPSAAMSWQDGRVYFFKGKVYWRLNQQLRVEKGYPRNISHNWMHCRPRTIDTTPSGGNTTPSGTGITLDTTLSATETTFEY

[7] = target: Matrix metalloproteinase-14 (Homo sapiens, UniProt P50281); assay: Inhibition of MMP-14 (unknown origin) at 25 uM using TQ3-GABA-Pro-Cha-Abu-Smc-His-Ala-Dab(6'-TAMRA)-Ala-Lys-NH2 as substrate bu fluorometric analysis; in short: as §1
[8] = target: T2, Matrilysin (Homo sapiens, UniProt P09237); assay: Inhibition of MMP-7 (unknown origin) at 25 uM using TQ3-GABA-Pro-Cha-Abu-Smc-His-Ala-Dab(6'-TAMRA)-Ala-Lys-NH2 as substrate bu fluorometric analysis; in short: as §1
T2 sequence (P09237 whole entry): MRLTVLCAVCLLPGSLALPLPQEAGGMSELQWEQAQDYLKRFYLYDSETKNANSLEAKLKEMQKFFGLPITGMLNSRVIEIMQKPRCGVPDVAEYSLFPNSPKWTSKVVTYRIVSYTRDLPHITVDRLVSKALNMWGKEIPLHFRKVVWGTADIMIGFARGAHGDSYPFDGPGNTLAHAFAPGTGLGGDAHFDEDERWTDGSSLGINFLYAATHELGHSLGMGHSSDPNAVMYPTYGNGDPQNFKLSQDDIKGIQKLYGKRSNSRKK

[9] = target: Stromelysin-1 (Homo sapiens, UniProt P08254); assay: Inhibition of MMP-3 (unknown origin) at 25 uM using TQ3-GABA-Pro-Cha-Abu-Smc-His-Ala-Dab(6'-TAMRA)-Ala-Lys-NH2 as substrate bu fluorometric analysis; in short: as §1
Chain of Stromelysin-1 (P08254 whole entry): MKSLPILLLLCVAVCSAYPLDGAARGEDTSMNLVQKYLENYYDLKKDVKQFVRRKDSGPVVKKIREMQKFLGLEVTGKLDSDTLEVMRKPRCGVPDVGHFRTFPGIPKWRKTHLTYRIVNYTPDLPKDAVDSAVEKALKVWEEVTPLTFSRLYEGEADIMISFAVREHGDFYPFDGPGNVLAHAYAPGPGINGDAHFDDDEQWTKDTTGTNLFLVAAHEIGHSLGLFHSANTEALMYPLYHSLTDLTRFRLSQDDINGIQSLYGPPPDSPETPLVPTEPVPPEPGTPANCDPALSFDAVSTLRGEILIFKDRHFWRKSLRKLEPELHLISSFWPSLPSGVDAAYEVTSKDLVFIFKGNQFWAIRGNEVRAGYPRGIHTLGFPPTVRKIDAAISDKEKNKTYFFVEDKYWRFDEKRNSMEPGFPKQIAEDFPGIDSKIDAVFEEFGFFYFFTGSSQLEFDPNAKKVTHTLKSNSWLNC

[10] = target: T3, Interstitial collagenase (Homo sapiens, UniProt P03956); assay: Inhibition of MMP-1 (unknown origin) at 25 uM using TQ3-GABA-Pro-Cha-Abu-Smc-His-Ala-Dab(6'-TAMRA)-Ala-Lys-NH2 as substrate bu fluorometric analysis; in short: as §1
T3 sequence (P03956 whole entry): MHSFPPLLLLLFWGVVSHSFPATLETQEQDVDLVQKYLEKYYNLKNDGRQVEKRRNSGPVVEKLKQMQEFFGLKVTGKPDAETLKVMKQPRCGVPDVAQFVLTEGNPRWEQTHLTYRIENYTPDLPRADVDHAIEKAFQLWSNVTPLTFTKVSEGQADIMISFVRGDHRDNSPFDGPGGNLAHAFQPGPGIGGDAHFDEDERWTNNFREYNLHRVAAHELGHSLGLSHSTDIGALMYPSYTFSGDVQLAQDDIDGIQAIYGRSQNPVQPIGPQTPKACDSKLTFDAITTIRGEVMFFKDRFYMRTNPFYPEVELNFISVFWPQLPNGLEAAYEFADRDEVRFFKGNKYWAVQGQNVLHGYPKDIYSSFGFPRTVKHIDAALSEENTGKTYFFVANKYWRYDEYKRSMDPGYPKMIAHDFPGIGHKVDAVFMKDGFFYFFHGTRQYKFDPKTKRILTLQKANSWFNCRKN

[11] = target: Collagenase 3 (Homo sapiens, UniProt P45452); assay: Inhibition of MMP-13 (unknown origin) at 25 uM using TQ3-GABA-Pro-Cha-Abu-Smc-His-Ala-Dab(6'-TAMRA)-Ala-Lys-NH2 as substrate bu fluorometric analysis; in short: as §1
[12] = target: 72 kDa type IV collagenase (Homo sapiens, UniProt P08253); assay: Inhibition of MMP-2 (unknown origin) at 25 uM using TQ3-GABA-Pro-Cha-Abu-Smc-His-Ala-Dab(6'-TAMRA)-Ala-Lys-NH2 as substrate bu fluorometric analysis; in short: as §1
Chain of 72 kDa type IV collagenase (P08253 whole entry): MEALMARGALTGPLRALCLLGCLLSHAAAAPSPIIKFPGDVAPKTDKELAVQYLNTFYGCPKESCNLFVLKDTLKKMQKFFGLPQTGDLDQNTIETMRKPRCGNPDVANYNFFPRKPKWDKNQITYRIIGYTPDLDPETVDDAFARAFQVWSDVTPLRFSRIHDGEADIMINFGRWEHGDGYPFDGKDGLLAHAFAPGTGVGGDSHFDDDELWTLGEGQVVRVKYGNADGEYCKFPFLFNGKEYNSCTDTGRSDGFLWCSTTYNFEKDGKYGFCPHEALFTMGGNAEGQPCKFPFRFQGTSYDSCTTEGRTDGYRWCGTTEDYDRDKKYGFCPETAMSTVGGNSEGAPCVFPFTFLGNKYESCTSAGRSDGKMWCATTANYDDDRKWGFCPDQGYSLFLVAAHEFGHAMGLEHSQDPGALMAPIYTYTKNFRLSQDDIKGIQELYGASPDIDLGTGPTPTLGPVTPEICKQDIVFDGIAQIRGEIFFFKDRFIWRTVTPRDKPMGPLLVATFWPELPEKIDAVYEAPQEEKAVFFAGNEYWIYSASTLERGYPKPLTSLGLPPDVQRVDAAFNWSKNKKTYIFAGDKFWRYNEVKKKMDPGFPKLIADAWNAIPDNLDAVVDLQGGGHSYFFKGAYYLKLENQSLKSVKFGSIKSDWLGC

[13] = target: Neutrophil collagenase (Homo sapiens, UniProt P22894); assay: Inhibition of MMP-8 (unknown origin) at 25 uM using TQ3-GABA-Pro-Cha-Abu-Smc-His-Ala-Dab(6'-TAMRA)-Ala-Lys-NH2 as substrate bu fluorometric analysis; in short: as §1
Chain of Neutrophil collagenase (P22894 whole entry): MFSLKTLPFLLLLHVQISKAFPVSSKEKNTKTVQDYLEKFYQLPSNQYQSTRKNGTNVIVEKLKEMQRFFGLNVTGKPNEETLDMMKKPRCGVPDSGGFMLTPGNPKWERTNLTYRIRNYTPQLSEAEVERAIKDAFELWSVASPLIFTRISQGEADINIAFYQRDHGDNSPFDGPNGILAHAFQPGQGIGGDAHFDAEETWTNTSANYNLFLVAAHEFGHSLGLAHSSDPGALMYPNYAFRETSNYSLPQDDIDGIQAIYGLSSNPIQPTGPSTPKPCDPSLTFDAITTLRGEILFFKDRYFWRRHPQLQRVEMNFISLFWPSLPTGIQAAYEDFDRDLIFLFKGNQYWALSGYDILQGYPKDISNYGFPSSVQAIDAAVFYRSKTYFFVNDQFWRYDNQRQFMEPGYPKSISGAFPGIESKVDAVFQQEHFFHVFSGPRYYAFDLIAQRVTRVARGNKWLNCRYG

[14] = GSH reactivity assessed as half life at 1 mM in presence of glutathione; format: physicochemical

## O=C(/C=C/c1ccc(Cl)cc1Cl)N(O)CCCN1C(=O)CCC1=O
[1]
  Activity: Non-Toxic
[2]
  inhibition: inactive

## O=C(/C=C/C(F)F)NCCN(O)C(=O)/C=C/c1ccc(Cl)cc1Cl
[2]
  TDI: inactive

## O=C(/C=C/c1ccc(Cl)cc1Cl)N(O)CCCCC1CO1 (stereo not drawn)
[2]
  TDI: inactive

## O=C(CCl)NCCCN(O)C(=O)/C=C/c1ccc(Cl)cc1Cl
[2]
  TDI: inactive

## C=CC(=O)NCCCCCCN(O)C(=O)/C=C/c1ccc(Cl)cc1Cl
[2]
  TDI: inactive

## O=C(CBr)NCCN(O)C(=O)/C=C/c1ccc(Cl)cc1Cl
[2]
  TDI: inactive

## O=C(CCl)NCCCCN(O)C(=O)/C=C/c1ccc(Cl)cc1Cl
[2]
  TDI: inactive

## O=C(/C=C/c1ccc(Cl)cc1Cl)N(O)CCCCN1C(=O)C=CC1=O
[3]
  Ratio: 46.3 M⁻¹ s⁻¹

## O=C(/C=C/c1ccc(Cl)cc1Cl)N(O)CCCCCCC1CO1 (stereo not drawn)
[2]
  TDI: inactive

## O=C(NCCCCN(O)C(=O)/C=C/c1ccc(Cl)cc1Cl)C(F)Cl (stereo not drawn)
[2]
  TDI: inactive

## CC(=O)NCCCN(O)C(=O)/C=C/c1ccc(Cl)cc1Cl
[1]
  Activity: Non-Toxic
[2]
  TDI: inactive

## O=C(CCl)NCCN(O)C(=O)/C=C/c1ccc(Cl)cc1Cl
[2]
  TDI: inactive

## C=CC(=O)NCCCN(O)C(=O)/C=C/c1ccc(Cl)cc1Cl
[2]
  TDI: inactive

## O=C(/C=C/c1ccc(Cl)cc1Cl)NCCCN1C(=O)C=CC1=O
[1]; Homo sapiens, HEK293, 24 h
  IC50: 6 µM
[2]
  TDI: Active

## COC(=O)/C=C/C(=O)OC [DIMETHYL FUMARATE]
[4]
  K: 0.0589 min⁻¹

## O=C(CI)NCCCCN(O)C(=O)/C=C/c1ccc(Cl)cc1Cl
[3]
  Ratio: 12.4 M⁻¹ s⁻¹

## O=C(/C=C/c1ccc(Cl)cc1Cl)N(O)CCCN1C(=O)C=CC1=O
[5]
  inhibition (INH): Active
[6]
  inhibition (INH): Active
[7]
  inhibition (INH): Active
[8]
  inhibition (INH): Active
[4]
  K: 0.0023 min⁻¹
[9]
  inhibition (INH): Active
[10]
  inhibition (INH): Active
[11]
  inhibition (INH): Active
[12]
  inhibition (INH): Active
[13]
  inhibition (INH): Active

## O=C(/C=C/c1ccc(Cl)cc1Cl)NCCCNC(=O)CI
[1]
  Activity: Toxic
[2]
  TDI: Active

## O=C(CBr)NCCCCN(O)C(=O)/C=C/c1ccc(Cl)cc1Cl
[2]
  TDI: inactive

## O=C(NCCN(O)C(=O)/C=C/c1ccc(Cl)cc1Cl)C(F)Cl (stereo not drawn)
[2]
  TDI: inactive

## O=C(CBr)NCCCN(O)C(=O)/C=C/c1ccc(Cl)cc1Cl
[2]
  TDI: inactive

## N#CC1(NC(=O)CCCN(O)C(=O)/C=C/c2ccc(Cl)cc2Cl)CC1
[2]
  TDI: inactive

## O=C(/C=C/c1ccc(Cl)cc1Cl)NCCCCCC1CO1 (stereo not drawn)
[2]
  TDI: inactive

## O=C(NCCCN(O)C(=O)/C=C/c1ccc(Cl)cc1Cl)C(F)Cl (stereo not drawn)
[2]
  TDI: inactive

## C#CCCCN(O)C(=O)/C=C/c1ccc(Cl)cc1Cl
[2]
  TDI: inactive

## O=C(NCCCN(O)C(=O)/C=C/c1ccc(Cl)cc1Cl)Oc1ccccc1
[2]
  TDI: inactive

## C=C(F)C(=O)NCCCCN(O)C(=O)/C=C/c1ccc(Cl)cc1Cl
[2]
  TDI: inactive

## O=C(/C=C/c1ccc(Cl)cc1Cl)N(O)CCCCCC1CO1 (stereo not drawn)
[5]
  inhibition (INH): Not Active
[6]
  inhibition (INH): Not Active
[7]
  inhibition (INH): Not Active
[8]
  inhibition (INH): Not Active
[4]
  K: 0.0012 min⁻¹
[9]
  inhibition (INH): Not Active
[10]
  inhibition (INH): Not Active
[11]
  inhibition (INH): Not Active
[12]
  inhibition (INH): Not Active
[13]
  inhibition (INH): Not Active

## O=C(NCCN(O)C(=O)/C=C/c1ccc(Cl)cc1Cl)Oc1ccccc1
[2]
  TDI: inactive

## C#CCCCCN(O)C(=O)/C=C/c1ccc(Cl)cc1Cl
[2]
  TDI: inactive

## O=C(/C=C/C(F)F)NCCCN(O)C(=O)/C=C/c1ccc(Cl)cc1Cl
[2]
  TDI: inactive

## C=C(F)C(=O)NCCN(O)C(=O)/C=C/c1ccc(Cl)cc1Cl
[2]
  TDI: inactive

## CS(=O)(=O)SCCCCCCN(O)C(=O)/C=C/c1ccc(Cl)cc1Cl
[14]
  half-life at 1000 µM: < 5 min
[3]
  Ratio: 514 M⁻¹ s⁻¹

## C#CCCN(O)C(=O)/C=C/c1ccc(Cl)cc1Cl
[2]
  TDI: inactive

## C=CC(=O)NCCCCN(O)C(=O)/C=C/c1ccc(Cl)cc1Cl
[2]
  TDI: inactive

## O=C(CI)NCCCN(O)C(=O)/C=C/c1ccc(Cl)cc1Cl
[5]
  inhibition (INH): Not Active
[6]
  inhibition (INH): Not Active
[7]
  inhibition (INH): Not Active
[8]
  inhibition (INH): Not Active
[4]
  K: 0.0611 min⁻¹
[9]
  inhibition (INH): Not Active
[10]
  inhibition (INH): Not Active
[11]
  inhibition (INH): Not Active
[12]
  inhibition (INH): Not Active
[13]
  inhibition (INH): Not Active

## C=CC(=O)NCCCCCN(O)C(=O)/C=C/c1ccc(Cl)cc1Cl
[2]
  TDI: inactive

## O=C(/C=C/C(F)F)NCCCCN(O)C(=O)/C=C/c1ccc(Cl)cc1Cl
[2]
  TDI: inactive

## C=CC(=O)NCCN(O)C(=O)/C=C/c1ccc(Cl)cc1Cl
[2]
  TDI: inactive

## C=C(F)C(=O)NCCCN(O)C(=O)/C=C/c1ccc(Cl)cc1Cl
[2]
  TDI: inactive

## C#CCN(O)C(=O)/C=C/c1ccc(Cl)cc1Cl
[2]
  TDI: inactive
